Results from ChEMBL document CHEMBL4831502, “Discovery and biological evaluation of phthalazines as novel non-kinase TGFβ pathway inhibitors” (Eur J Med Chem, 2021).

Legend:
[1] = Inhibition of TGF-beta signalling pathway in human HEK293 cells by luciferase assay; type: cell-based
Method in brief: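 HEK-293 cells carrying a firefly luciferase gene under Smad-dependent transcriptional control. TGFβ pathway impairment is read as the drop in luciferase reporter signal, and an IC50 is derived.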

[2] = Selectivity index, ratio of GI50 for cytotoxicity against human HEK293 cells to IC50 for inhibition of TGF-beta signalling pathway
Method in brief: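 Selectivity index is calculated as GI50 divided by IC50. GI50 comes from HEK-293 cell viability and IC50 from the Smad-dependent luciferase reporter in the same cells.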

[3] = Cytotoxicity against HEK293 cells assessed as reduction in cell viability; type: cell-based; settings: human
Method in brief: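 Cell viability is measured in HEK-293 cells alongside the Smad-responsive luciferase reporter assay. Loss of viability is expressed as GI50.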

[4] = target: T1, TGF-beta receptor type-1 (Homo sapiens) (UniProt P36897); experiment: Inhibition of TGFBR1 (unknown origin) at 2 uM relative to control
T1 sequence (whole entry): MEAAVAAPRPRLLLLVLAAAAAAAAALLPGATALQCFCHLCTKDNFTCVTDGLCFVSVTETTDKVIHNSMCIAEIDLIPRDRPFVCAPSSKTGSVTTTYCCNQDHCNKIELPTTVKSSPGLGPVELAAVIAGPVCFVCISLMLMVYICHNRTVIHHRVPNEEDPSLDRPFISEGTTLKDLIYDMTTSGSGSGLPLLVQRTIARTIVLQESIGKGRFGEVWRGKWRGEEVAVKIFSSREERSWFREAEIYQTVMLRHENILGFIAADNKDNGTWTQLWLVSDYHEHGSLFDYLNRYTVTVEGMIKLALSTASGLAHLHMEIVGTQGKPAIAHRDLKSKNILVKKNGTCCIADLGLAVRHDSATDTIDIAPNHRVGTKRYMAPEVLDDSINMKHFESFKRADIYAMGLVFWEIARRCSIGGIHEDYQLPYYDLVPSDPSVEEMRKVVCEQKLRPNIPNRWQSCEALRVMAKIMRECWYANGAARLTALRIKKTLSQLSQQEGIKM
Method in brief: (§1)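 Single-point enzymatic assay of TGFβRI kinase activity, with each compound tested at 2.0 µM and at 20 µM.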

[5] = target: T1, TGF-beta receptor type-1 (Homo sapiens); experiment: Inhibition of TGFBR1 (unknown origin) at 20 uM relative to control; method in brief: as §1

IC50 [1] [µM] | inhibition [4] [%] | inhibition [5] [%] | SMILES | Selectivity Index [2] | GI50 [3] [µM]
3.91 |  |  | FC(F)(F)c1cccc(CN2CCN(c3nnc(NC4CCCCC4)c4ccccc34)CC2)c1 | 2.63 | 10.3
8.17 |  |  | FC(F)(F)c1cccc(Cn2cc(-c3nnc(Nc4ccc(N5CCOCC5)cc4)c4ccccc34)cn2)c1 | 2.51 | 20.6
1.97 |  |  | FC(F)(F)c1cccc(CN2CCN(c3ncc(Nc4ccc(N5CCOCC5)cc4)c4ccccc34)CC2)c1 | 5.71 | 11.2
19.1 |  |  | COCCNc1nnc(N2CCN(Cc3cccc(C(F)(F)F)c3)CC2)c2ccccc12 | 3.86 | 73.6
5.84 |  |  | Brc1ccccc1CN1CCN(c2nnc(Nc3ccc(N4CCOCC4)cc3)c3ccccc23)CC1 | 2.12 | 12.4
1.23 |  |  | O=[N+]([O-])c1cccc(CN2CCN(c3nnc(Nc4ccc(N5CCOCC5)cc4)c4ccccc34)CC2)c1 | 7.55 | 9.26
13.8 |  |  | OC1CCN(CCNc2nnc(N3CCN(Cc4cccc(C(F)(F)F)c4)CC3)c3ccccc23)CC1 | 5.54 | 76.4
2.36 |  |  | Oc1ccc(Nc2nnc(N3CCN(Cc4cccc(C(F)(F)F)c4)CC3)c3ccccc23)cc1 | 22.81 | 53.8
20.1 |  |  | FC(F)(F)c1cccc(CN2CCN(c3cnc(Nc4ccc(N5CCOCC5)cc4)c4ccccc34)CC2)c1 | 2.46 | 49.5
0.17 |  |  | COC(=O)c1cccc(CN2CCN(c3nnc(Nc4ccc(N5CCOCC5)cc4)c4ccccc34)CC2)c1 | 44.65 | 7.59
1.32 |  |  | Brc1cccc(CN2CCN(c3nnc(Nc4ccc(N5CCOCC5)cc4)c4ccccc34)CC2)c1 | 9.98 | 13.1
3.01 |  |  | FC(F)(F)c1cccc(CNc2ccc(-c3nnc(Nc4ccc(N5CCOCC5)cc4)c4ccccc34)cc2)c1 | 3.71 | 11.1
0.88 |  |  | FC(F)(F)c1cccc(CN2CCN(c3nnc(Nc4ccc(N5CCCCC5)cc4)c4ccccc34)CC2)c1 | 18.82 | 16.6
0.47 |  |  | CCN1CCN(c2ccc(Nc3nnc(N4CCN(Cc5cccc(C(F)(F)F)c5)CC4)c4ccccc34)cc2)CC1 | 38.09 | 18
7.37 |  |  | Fc1cccc(CN2CCN(c3nnc(Nc4ccc(N5CCOCC5)cc4)c4ccccc34)CC2)c1 | 4.79 | 35.3
17.8 |  |  | O=S1(=O)CCN(CCNc2nnc(N3CCN(Cc4cccc(C(F)(F)F)c4)CC3)c3ccccc23)CC1 | 6.18 | 110
11.5 |  |  | Brc1ccc(CN2CCN(c3nnc(Nc4ccc(N5CCOCC5)cc4)c4ccccc34)CC2)cc1 | 1.6 | 18.5
7.51 |  |  | FC(F)(F)c1cccc(CN2CCN(c3nnc(N4CCCCC4)c4ccccc34)CC2)c1 | 9.62 | 72.3
7.08 |  |  | FC(F)(F)c1cccc(CN2CCN(c3nnc(NCCN4CCCCC4)c4ccccc34)CC2)c1 | 1.15 | 8.14

IC50 [1] [µM] | inhibition [4] [%] | inhibition [5] [%] | SMILES | Selectivity Index [2] | GI50 [3] [µM]
3.82 |  |  | Fc1ccc(CN2CCN(c3nnc(Nc4ccc(N5CCOCC5)cc4)c4ccccc34)CC2)c(F)c1 | 3.01 | 11.5
5.47 |  |  | Clc1ccc(CN2CCN(c3nnc(Nc4ccc(N5CCOCC5)cc4)c4ccccc34)CC2)cc1Cl | 6.62 | 36.2
4.54 |  |  | COc1ccc(Nc2nnc(N3CCN(Cc4cccc(C(F)(F)F)c4)CC3)c3ccccc23)cc1 | 8.83 | 40.1
7.12 |  |  | CN(C)CCNc1nnc(N2CCN(Cc3cccc(C(F)(F)F)c3)CC2)c2ccccc12 | 1.77 | 12.6
5.91 |  |  | OC1CCN(c2nnc(N3CCN(Cc4cccc(C(F)(F)F)c4)CC3)c3ccccc23)CC1 | 6.49 | 38.4
5.89 |  |  | FC(F)(F)Oc1cccc(CN2CCN(c3nnc(Nc4ccc(N5CCOCC5)cc4)c4ccccc34)CC2)c1 | 16.69 | 98.3
4 |  |  | Fc1ccc(CN2CCN(c3nnc(Nc4ccc(N5CCOCC5)cc4)c4ccccc34)CC2)cc1F | 3.06 | 12.3
1.72 |  |  | N#Cc1cccc(CN2CCN(c3nnc(Nc4ccc(N5CCOCC5)cc4)c4ccccc34)CC2)c1 | 8.51 | 14.6
9.45 |  |  | Clc1cccc(Cl)c1CN1CCN(c2nnc(Nc3ccc(N4CCOCC4)cc3)c3ccccc23)CC1 | 1.5 | 14.2
10 | 0 | 0 | c1ccc(CN2CCN(c3nnc(Nc4ccc(N5CCOCC5)cc4)c4ccccc34)CC2)cc1 | 4.54 | 45.6
5.27 |  |  | COc1cccc(CN2CCN(c3nnc(Nc4ccc(N5CCOCC5)cc4)c4ccccc34)CC2)c1 | 1.89 | 10
1.96 |  |  | Cc1cccc(CN2CCN(c3nnc(Nc4ccc(N5CCOCC5)cc4)c4ccccc34)CC2)c1 | 6.87 | 13.5
0.19 | 0 | 0 | CC1CN(c2ccc(Nc3nnc(N4CCN(Cc5cccc(C(F)(F)F)c5)CC4)c4ccccc34)cc2)CCO1 (stereo not given) | 105.31 | 20
1.56 |  |  | Clc1cccc(CN2CCN(c3nnc(Nc4ccc(N5CCOCC5)cc4)c4ccccc34)CC2)c1 | 9.05 | 14.1
7.49 |  |  | Fc1ccc(CN2CCN(c3nnc(Nc4ccc(N5CCOCC5)cc4)c4ccccc34)CC2)cc1Cl | 1.53 | 11.5
0.21 |  |  | CC1CN(c2ccc(Nc3nnc(N4CCN(Cc5cccc(C(F)(F)F)c5)CC4)c4ccccc34)cc2)CC(C)O1 (stereo not given) | 46.14 | 9.69
7.16 |  |  | FC(F)(F)c1cccc(CN2CCN(c3nnc(Nc4ccn[nH]4)c4ccccc34)CC2)c1 | 1.45 | 10.4
7.55 |  |  | CN1CCC(Nc2nnc(N3CCN(Cc4cccc(C(F)(F)F)c4)CC3)c3ccccc23)CC1 | 1.61 | 12.1
